Data as given in ChEMBL document CHEMBL3425429.
Active and inactive are the calls of the source. The calls are words filed in the database; no cut-off is given here.

How the values were obtained:
[1] = Terminal half life in Sprague-Dawley rat at 10 mg/kg, po by LC/MS analysis; assay type: ADME, organism-based; design: dose 10 mg/kg, route oral; settings: in vivo, read-out: beta t1/2 (converted)
Summary of the method: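 Male Sprague-Dawley rats fitted with jugular vein catheters and fasted overnight, then given a single 10 mg/kg oral gavage dose; n=5. Serial blood samples were spun at once to plasma and analysed by LC-MS/MS. Noncompartmental parameters were fitted.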

MDA-MB-231 [2] = assay: Induction of apoptosis in human MDA-MB-231 cells assessed as early apoptotic cells at 0.03 uM after 48 hrs by annexin V-FITC/propidium iodide staining-based flow cytometric analysis (reference value: […]); assay type: functional
MDA-MB-231 [3] = assay: Induction of apoptosis in human MDA-MB-231 cells assessed as viable cells at 0.1 uM after 48 hrs by annexin V-FITC/propidium iodide staining-based flow cytometric analysis (reference value: 94.4%); assay type: functional; settings: MDA-MB-231, 48 h, read-out: Activity
[4] = biological target: Serine/threonine-protein kinase mTOR (Homo sapiens, UniProt P42345); assay: Inhibition of human mTOR
Summary of the method: (§1)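 Recombinant human protein kinases screened through the Eurofins KinaseProfiler service. IC50 values are means of two independent experiments.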

MDA-MB-231 [5] = assay: Antimigratory activity against human MDA-MB-231 cells at >0.03 uM after 20 hrs by wound healing assay; assay type: functional, cell-based
Summary of the method: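 MDA-MB-231 monolayers grown to confluence, scratched with a sterile pipet tip, rinsed with saline, then kept in DMEM containing vehicle or compound; wound images taken after 20 h and analysed.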

MDA-MB-231 [6] = assay: Induction of apoptosis in human MDA-MB-231 cells assessed as viable cells at 0.3 uM after 24 hrs by annexin V-FITC/propidium iodide staining-based flow cytometric analysis (reference value: 95.5%); assay type: functional; settings: MDA-MB-231, 24 h, read-out: Activity
MDA-MB-231 [7] = assay: Induction of apoptosis in human MDA-MB-231 cells assessed as viable cells at 0.03 uM after 24 hrs by annexin V-FITC/propidium iodide staining-based flow cytometric analysis (reference value: 95.5%); assay type: functional; settings: MDA-MB-231, 24 h, read-out: Activity
MDA-MB-231 [8] = assay: Induction of apoptosis in human MDA-MB-231 cells assessed as viable cells at 0.03 uM after 48 hrs by annexin V-FITC/propidium iodide staining-based flow cytometric analysis (reference value: 94.4%); assay type: functional; settings: MDA-MB-231, 48 h, read-out: Activity
Summary of the method: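 MDA-MB-231 cells (ATCC; medium with 10% FBS, 37 °C, 5% CO2) plated at 2 × 10^5 per six-well well and treated with a range of concentrations for 24 and 48 h at 37 °C. Cells harvested, washed with ice-cold PBS, stained with annexin V-FITC apoptosis detection kit and analysed by flow cytometry.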

MDA-MB-453 = assay: Cytotoxicity against human MDA-MB-453 cells assessed as cell viability after 72 hrs by MTT assay; assay type: functional, cell-based; settings: MDA-MB-453, 72 h
MDA-MB-231 [9] = assay: Antitumor activity against human MDA-MB-231 cells xenografted in SCID mouse assessed as tumor growth inhibition at 30 mg/kg/day, po qd administered for 18 days measured every 3 days during compound dosing relative to vehicle-treated control; assay type: functional; settings: read-out: TGI
Summary of the method: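 SCID mice (5–6 weeks) given subcutaneous injections of 5 ×10^6 MDA-MB-231 cells; at 150–200 mm3 tumors, randomized into 6 groups of 6; oral daily dosing (vehicle 25% PEG400 + 5% DMSO in sterile water), paclitaxel 10 mg/kg/week by tail vein; tumors measured every 3 days, volume = ab²/2; side effects monitored daily.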

MDA-MB-231 [10] = assay: cells; settings: Homo sapiens, MDA-MB-231, 72 h
MDA-MB-231 [11] = assay: Induction of apoptosis in human MDA-MB-231 cells assessed as early apoptotic cells at 0.3 uM after 24 hrs by annexin V-FITC/propidium iodide staining-based flow cytometric analysis (reference value: 1.58%); assay type: functional
MDA-MB-231 [12] = assay: Induction of apoptosis in human MDA-MB-231 cells assessed as early apoptotic cells at 0.03 uM after 24 hrs by annexin V-FITC/propidium iodide staining-based flow cytometric analysis (reference value: 1.58%); assay type: functional
[13] = biological target: Glycogen synthase kinase-3 beta (Homo sapiens, UniProt P49841); assay: Inhibition of human GSK3beta; summary of the method: as §1
Glycogen synthase kinase-3 beta, sequence (P49841 whole entry): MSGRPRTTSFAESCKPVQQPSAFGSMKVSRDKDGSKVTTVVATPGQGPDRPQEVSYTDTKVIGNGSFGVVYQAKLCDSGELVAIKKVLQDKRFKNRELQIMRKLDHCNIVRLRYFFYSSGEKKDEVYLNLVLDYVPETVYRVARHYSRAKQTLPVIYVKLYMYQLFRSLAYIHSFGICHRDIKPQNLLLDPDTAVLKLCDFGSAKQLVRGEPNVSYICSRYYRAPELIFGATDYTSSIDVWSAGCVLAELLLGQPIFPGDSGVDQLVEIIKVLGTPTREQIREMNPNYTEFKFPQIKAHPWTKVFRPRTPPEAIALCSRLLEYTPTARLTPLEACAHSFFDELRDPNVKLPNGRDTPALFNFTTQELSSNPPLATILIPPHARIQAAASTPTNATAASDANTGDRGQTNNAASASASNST

[14] = biological target: Proto-oncogene tyrosine-protein kinase Src (Homo sapiens, UniProt P12931)
Proto-oncogene tyrosine-protein kinase Src, sequence (P12931 2-536 limits assumed): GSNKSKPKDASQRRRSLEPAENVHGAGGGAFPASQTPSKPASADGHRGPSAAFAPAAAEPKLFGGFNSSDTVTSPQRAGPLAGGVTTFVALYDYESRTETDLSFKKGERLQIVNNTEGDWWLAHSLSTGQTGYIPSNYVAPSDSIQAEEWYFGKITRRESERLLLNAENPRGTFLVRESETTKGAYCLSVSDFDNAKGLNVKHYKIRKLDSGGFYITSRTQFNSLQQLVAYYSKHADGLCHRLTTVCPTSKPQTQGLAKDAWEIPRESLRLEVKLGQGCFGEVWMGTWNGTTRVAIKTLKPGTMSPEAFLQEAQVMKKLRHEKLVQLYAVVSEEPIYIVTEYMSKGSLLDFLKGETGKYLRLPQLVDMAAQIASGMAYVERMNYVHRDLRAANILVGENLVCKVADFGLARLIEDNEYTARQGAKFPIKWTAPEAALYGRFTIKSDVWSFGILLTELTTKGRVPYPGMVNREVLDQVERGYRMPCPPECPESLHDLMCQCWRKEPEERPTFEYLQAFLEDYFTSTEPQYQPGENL

[15] = Cmax in Sprague-Dawley rat at 10 mg/kg, po by LC/MS analysis; assay type: ADME, organism-based; design: dose 10 mg/kg, route oral; settings: in vivo
Summary of the method: (§2)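 Single oral gavage dose in male Sprague-Dawley rats fasted overnight; serial blood drawn via surgically placed jugular vein catheters at set times, plasma separated at once and measured by HPLC-MS/MS; noncompartmental parameters fitted; n=5.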

Aurora kinase A = Aurora kinase A (Homo sapiens, UniProt O14965); assay: Inhibition of human Aurora-A; summary of the method: as §1
Aurora kinase A, sequence (O14965 whole entry): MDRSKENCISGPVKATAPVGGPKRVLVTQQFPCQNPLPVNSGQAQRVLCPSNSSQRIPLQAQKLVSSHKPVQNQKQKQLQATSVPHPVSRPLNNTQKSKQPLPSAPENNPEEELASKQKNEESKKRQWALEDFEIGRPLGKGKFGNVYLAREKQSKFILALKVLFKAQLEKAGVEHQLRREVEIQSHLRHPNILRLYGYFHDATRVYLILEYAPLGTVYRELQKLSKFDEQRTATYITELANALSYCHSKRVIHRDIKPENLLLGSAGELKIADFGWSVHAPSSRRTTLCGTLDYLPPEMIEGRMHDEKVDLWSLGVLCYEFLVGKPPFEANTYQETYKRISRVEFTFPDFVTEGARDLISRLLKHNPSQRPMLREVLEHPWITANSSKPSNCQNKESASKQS

MDA-MB-231 [16] = assay: Induction of apoptosis in human MDA-MB-231 cells assessed as viable cells at 0.1 uM after 24 hrs by annexin V-FITC/propidium iodide staining-based flow cytometric analysis (reference value: 95.5%); assay type: functional; settings: MDA-MB-231, 24 h, read-out: Activity
Ramos = assay: Cytotoxicity against human Ramos cells assessed as cell viability after 72 hrs by MTT assay; assay type: functional, cell-based
[17] = Cytotoxicity against human HBL1 cells assessed as cell viability after 72 hrs by MTT assay; assay type: functional, cell-based; settings: HBL1, 72 h
[18] = biological target: Tyrosine-protein kinase Yes (Homo sapiens, UniProt P07947); assay: Inhibition of human Yes
Tyrosine-protein kinase Yes, sequence (P07947 whole entry): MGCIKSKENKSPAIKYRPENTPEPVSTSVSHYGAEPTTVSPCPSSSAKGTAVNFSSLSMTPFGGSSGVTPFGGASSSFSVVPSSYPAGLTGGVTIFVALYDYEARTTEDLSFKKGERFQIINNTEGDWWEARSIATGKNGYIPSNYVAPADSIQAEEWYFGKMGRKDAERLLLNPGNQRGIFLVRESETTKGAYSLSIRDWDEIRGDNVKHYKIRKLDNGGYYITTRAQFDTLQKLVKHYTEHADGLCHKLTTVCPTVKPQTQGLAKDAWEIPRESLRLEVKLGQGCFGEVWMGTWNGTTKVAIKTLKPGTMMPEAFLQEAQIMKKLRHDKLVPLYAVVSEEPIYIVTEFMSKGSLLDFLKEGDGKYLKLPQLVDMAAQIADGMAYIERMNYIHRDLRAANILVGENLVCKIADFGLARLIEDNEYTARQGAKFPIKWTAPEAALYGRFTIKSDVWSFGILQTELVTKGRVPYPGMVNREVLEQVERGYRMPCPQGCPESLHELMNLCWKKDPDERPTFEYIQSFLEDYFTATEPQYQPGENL
Summary of the method: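 Recombinant human kinase assayed in Eurofins KinaseProfiler panel; IC50 reported as mean of two independent experiments.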

MCF7 = assay: Cytotoxicity against human MCF7 cells assessed as cell viability after 72 hrs by MTT assay; assay type: functional, cell-based; settings: MCF7, 72 h
Mus musculus = assay: Toxicity in SCID mouse xenografted with human MDA-MB-231 cells at 7.5 to 15 mg/kg/day, po qd administered for 18 days measured everyday during compound dosing; assay type: organism-based; design: route oral; settings: in vivo, 432 h
Summary of the method: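 SCID mice (5–6 weeks) implanted subcutaneously with 100 μL of MDA-MB-231 suspension at 5 ×10^7 per mL. At 150–200 mm3 tumours, mice were randomised (6 per group) and dosed orally once daily for 18 days in water with 25% PEG400 plus 5% DMSO. Side effects were monitored daily.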

[19] = biological target: Cyclin-dependent kinase 7 (Homo sapiens, UniProt P50613); assay: Inhibition of human CDK7; summary of the method: as §1
Cyclin-dependent kinase 7, sequence (P50613 whole entry, canonical isoform): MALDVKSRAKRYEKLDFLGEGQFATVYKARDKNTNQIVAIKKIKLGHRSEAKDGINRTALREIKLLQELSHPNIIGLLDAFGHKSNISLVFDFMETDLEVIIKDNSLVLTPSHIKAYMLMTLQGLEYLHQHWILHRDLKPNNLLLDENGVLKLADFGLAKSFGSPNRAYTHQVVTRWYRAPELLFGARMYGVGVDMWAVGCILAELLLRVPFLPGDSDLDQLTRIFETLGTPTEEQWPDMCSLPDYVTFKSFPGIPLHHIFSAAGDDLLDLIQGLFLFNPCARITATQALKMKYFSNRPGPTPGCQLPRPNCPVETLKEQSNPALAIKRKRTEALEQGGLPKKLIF

[20] = biological target: Phosphatidylinositol 4,5-bisphosphate 3-kinase catalytic subunit alpha isoform (Homo sapiens, UniProt P42336); assay: Inhibition of human PI3Kalpha; summary of the method: as §1
Phosphatidylinositol 4,5-bisphosphate 3-kinase catalytic subunit alpha isoform, sequence (P42336 whole entry, canonical isoform): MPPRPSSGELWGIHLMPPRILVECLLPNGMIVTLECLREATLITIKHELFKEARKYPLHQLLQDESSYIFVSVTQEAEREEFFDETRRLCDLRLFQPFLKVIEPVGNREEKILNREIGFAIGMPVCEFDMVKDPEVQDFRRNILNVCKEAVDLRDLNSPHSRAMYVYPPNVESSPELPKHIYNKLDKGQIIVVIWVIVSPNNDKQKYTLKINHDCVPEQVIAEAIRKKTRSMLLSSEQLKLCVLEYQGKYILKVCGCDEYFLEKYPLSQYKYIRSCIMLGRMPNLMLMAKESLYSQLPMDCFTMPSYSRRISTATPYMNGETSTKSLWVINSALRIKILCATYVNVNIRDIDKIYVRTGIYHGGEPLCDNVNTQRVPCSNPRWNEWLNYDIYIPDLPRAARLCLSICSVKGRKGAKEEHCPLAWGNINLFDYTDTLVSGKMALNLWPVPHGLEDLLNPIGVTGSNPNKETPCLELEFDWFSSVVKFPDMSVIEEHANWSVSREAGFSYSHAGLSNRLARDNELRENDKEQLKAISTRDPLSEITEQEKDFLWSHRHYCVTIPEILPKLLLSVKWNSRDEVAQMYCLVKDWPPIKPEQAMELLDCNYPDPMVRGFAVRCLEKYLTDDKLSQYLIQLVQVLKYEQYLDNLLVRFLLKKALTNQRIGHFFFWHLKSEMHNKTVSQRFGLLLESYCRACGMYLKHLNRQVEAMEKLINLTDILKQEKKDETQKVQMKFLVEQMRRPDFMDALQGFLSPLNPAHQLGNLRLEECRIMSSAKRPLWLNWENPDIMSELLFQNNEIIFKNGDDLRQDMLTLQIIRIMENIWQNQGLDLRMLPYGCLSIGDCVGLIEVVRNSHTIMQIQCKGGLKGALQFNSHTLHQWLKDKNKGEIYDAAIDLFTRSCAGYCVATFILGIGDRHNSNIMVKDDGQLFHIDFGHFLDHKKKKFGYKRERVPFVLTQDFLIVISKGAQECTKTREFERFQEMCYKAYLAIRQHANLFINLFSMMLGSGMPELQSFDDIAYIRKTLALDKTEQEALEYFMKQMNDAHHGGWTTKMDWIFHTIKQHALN

MDA-MB-231 [21] = assay: Induction of apoptosis in human MDA-MB-231 cells assessed as late apoptotic cells at 0.03 uM after 48 hrs by annexin V-FITC/propidium iodide staining-based flow cytometric analysis (reference value: 4.25%); assay type: functional
MDA-MB-231 [22] = assay: Antiinvasive activity against human MDA-MB-231 cells at 0.1 uM after 24 hrs by transwell assay; assay type: functional, cell-based
[23] = biological target: Cyclin-dependent kinase 2 (Homo sapiens, UniProt P24941); assay: Inhibition of human CDK2; summary of the method: as §1
[24] = Clearance in Sprague-Dawley rat at 10 mg/kg, po by LC/MS analysis; assay type: ADME, organism-based; design: dose 10 mg/kg, route oral; settings: in vivo; summary of the method: as §2

half-life [1]: 12.8 h
IC50 [4]: > 10 µM
IC50 (MDA-MB-231 [10]): 0.011 µM
IC50 [13]: > 10 µM
IC50 [14]: 0.03 µM
Cmax [15]: 215 ng/mL
IC50 (Aurora kinase A): > 10 µM
IC50 [18]: 0.0008 µM
IC50 [19]: > 10 µM
IC50 [20]: > 10 µM
IC50 [23]: > 10 µM
CL/F [24]: 35 mL/min/kg
Compound: CCn1nc(C#Cc2cc(C(=O)Nc3ccc(CN4CCN(C)CC4)c(C(F)(F)F)c3)ccc2C)c2c(N)ncnc21
Activity (MDA-MB-231 [2]): 3.23%
viability at 0.1 µM (MDA-MB-231 [3]): 69.2%
Activity (MDA-MB-231 [5]): Active
viability at 0.3 µM (MDA-MB-231 [6]): 76.7%
viability at 0.03 µM (MDA-MB-231 [7]): 92.9%
viability at 0.03 µM (MDA-MB-231 [8]): 90.5%
IC50 (MDA-MB-453): 0.325 µM
inhibition in vivo at 30 mg/kg/day (MDA-MB-231 [9]): > 100%
Activity (MDA-MB-231 [11]): 6.51%
Activity (MDA-MB-231 [12]): 2.29%
viability at 0.1 µM (MDA-MB-231 [16]): 79.1%
IC50 (Ramos): 10 µM
IC50 [17]: 10 µM
IC50 (MCF7): 7.25 µM
Activity (Mus musculus): Non-toxic
Activity (MDA-MB-231 [21]): 4.85%
Activity (MDA-MB-231 [22]): Active
